Experimental data of several laboratories.
Protocols differ between the studies behind these lines.
Target: Wee1-like protein kinase 2 (WEE2, Homo sapiens, UniProt P0C1S8)

O=C(NCC1CCOCC1)c1n[nH]cc1NC(=O)c1c(F)cccc1F — remaining binding (binding; competition with immobilised ligand; 1 µM): 100%
FC(F)(F)Oc1cccc(-c2cnc3ccc(-c4ccncc4)nn23)c1 — remaining binding (binding; competition with immobilised ligand; 5 µM): 86%
CN(CCCC(F)(F)F)c1nccc(-c2cnn3ncccc23)n1 — remaining binding (binding; 1 µM): 97%
COc1ncc2cc3ccccc3nc2c1C#N — remaining binding (cell-free assay; competition with immobilised ligand; 5 µM): 100%
COc1cnc(Nc2cccc(S(N)(=O)=O)c2)nc1N1CCN(c2ccccc2)CC1 — remaining binding (binding; competition with immobilised ligand; 1 µM): 96%
O=C(c1ccc(Nc2nccc(-c3cc4ccccc4s3)n2)cc1)N1CCC(N2CCCC2)CC1 — remaining binding (binding; competition with immobilised ligand; 1 µM): 65%
CCN1CCN(Cc2ccc(C(=O)Nc3ccc(C)c(Oc4ccc5c(c4)CC(=O)N5)c3)cc2C(F)(F)F)CC1 — remaining binding (binding; competition with immobilised ligand; 1 µM): 100%
Cc1cc(-n2nc(Cc3cc(F)cc(C(F)(F)F)c3)nc2C)ccc1C(N)=O — remaining binding (cell-free assay; competition with immobilised ligand; 1 µM): 100%
O=C(NCCCN1CCOCC1)c1ccc(Nc2ncc(Cl)c(-c3ccc(Cl)s3)n2)cc1 — remaining binding (binding; competition with immobilised ligand; 1 µM): 19%
N[C@@H]1CCN(c2nccc(-c3cnn4ncccc34)n2)C1 — remaining binding (binding; 1 µM): 100%
O=C(NCCCN1CCOCC1)c1ccc(Nc2nccc(-c3cc4ccccc4s3)n2)cc1 — remaining binding (binding; competition with immobilised ligand; 1 µM): 86%
COc1cccc(CNC(=O)c2nc3scc(COCc4ccc(C(=O)O)cc4)c3c(=O)[nH]2)c1 — remaining binding (cell-free assay; competition with immobilised ligand; 1 µM): 96.9%
C[C@H]1CCN(c2nccc(-c3cnn4ncccc34)n2)C1 — remaining binding (binding; 1 µM): 100%
NS(=O)(=O)c1cc(NC(=O)Cc2ccccc2)ccc1Oc1cccc(Cl)c1 — remaining binding (cell-free assay; competition with immobilised ligand; 1 µM): 78%
CN(c1nccc(-c2cnn3ncccc23)n1)C1CC1 — remaining binding (binding; 1 µM): 100%
O=C(NCc1ncc(C(F)(F)F)cc1Cl)c1ccc2c(c1)C1(CCS(=O)(=O)CC1)[C@H](C1CC1)N2S(=O)(=O)c1ccc(F)cc1 — remaining binding (cell-free assay; competition with immobilised ligand; 1 µM): 100%
CC1CCCN1c1nccc(-c2cnn3ncccc23)n1 (stereo not drawn) — remaining binding (binding; 1 µM): 100%
O=C(Nc1cnc(Oc2ccc(F)cc2)nc1)N1CCc2ncccc2[C@@H]1c1ccc(F)cc1 — remaining binding (cell-free assay; competition with immobilised ligand; 1 µM): 95%
CN(C)c1ncc(F)c(-c2cnn3ncccc23)n1 — remaining binding (binding; 1 µM): 98%
O=C1CCc2cc(Nc3cc(OC4CCOCC4)c([N+](=O)[O-])cc3Cl)ccc2N1 — remaining binding (cell-free assay; competition with immobilised ligand; 1 µM): 96%
C=CC(=O)N1CCC(C(=O)NCC(=O)N2CCN(c3nc(-c4cnc(N)nc4C(F)F)nc(N4CCOCC4)n3)CC2)CC1 — remaining binding (binding; competition with immobilised ligand; 1 µM): 100%
